Results reported in ChEMBL document CHEMBL4007489, “First Bispecific Inhibitors of the Epidermal Growth Factor Receptor Kinase and the NF-κB Activity As Novel Anticancer Agents” (J Med Chem, 2017).
Calls of active or inactive are those of the source. The rule behind the calls is not given here.

How the values were obtained:
[1] = target: Serine/threonine-protein kinase pim-1 (Homo sapiens, UniProt P11309); experiment: Inhibition of human recombinant full length His-tagged PIM-1 expressed in baculovirus expression system
[2] = target: T1, MAP kinase-interacting serine/threonine-protein kinase 2 (Homo sapiens, UniProt Q9HBH9); experiment: Inhibition of human full length N-terminal GST-tagged MNK2 expressed in baculovirus expression system at 5 uM
Target sequence in this assay (Q9HBH9 whole entry, looked up): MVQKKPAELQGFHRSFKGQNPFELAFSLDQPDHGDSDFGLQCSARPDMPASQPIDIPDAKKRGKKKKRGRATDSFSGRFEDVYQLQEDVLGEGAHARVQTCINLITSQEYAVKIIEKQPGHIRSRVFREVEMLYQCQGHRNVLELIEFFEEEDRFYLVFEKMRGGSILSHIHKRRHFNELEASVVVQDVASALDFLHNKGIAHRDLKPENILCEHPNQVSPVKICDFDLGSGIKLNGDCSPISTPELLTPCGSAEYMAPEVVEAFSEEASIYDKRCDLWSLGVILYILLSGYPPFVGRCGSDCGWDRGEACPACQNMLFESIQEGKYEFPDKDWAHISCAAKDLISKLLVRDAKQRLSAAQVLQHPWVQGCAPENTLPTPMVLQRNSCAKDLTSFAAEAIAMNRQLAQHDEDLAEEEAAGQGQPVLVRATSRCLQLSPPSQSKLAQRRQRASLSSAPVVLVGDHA

[3] = target: Transcription factor p65 (Homo sapiens) (UniProt Q04206); experiment: Inhibition of IL-1beta-stimulated nuclear translocation of GFP-tagged NF-kappaB-p65 (unknown origin) expressed in CHO cells at 15 uM preincubated with IL-1beta for 30 mins followed by compound addition by fluorescence assay; assay type: cell-based
cells = assay type: cell-based; conditions: Homo sapiens, U-937
in vitro [4] = conditions: human, HUVEC
[5] = target: Transcription factor p65 (Homo sapiens) (UniProt Q04206); experiment: Inhibition of TNFalpha-stimulated DNA binding activity of NF-kappaB-p65 in nuclear extracts of human MDA-MB-231 cells at 2.5 to 15 uM incubated for 12 hrs followed by TNFalpha stimulation measured after 20 mins by ELISA
Method in brief: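 MDA-MB-231 cells exposed to compound or DMSO for 12 h, then TNFα (20 ng/mL final) for 20 min at 37 °C. Cells washed with ice-cold PBS, nuclear extracts prepared, protein measured by Bradford. 5 μg nuclear protein incubated on immobilized NF-κB response-element oligonucleotide, bound p65 detected by primary antibody and HRP secondary, absorbance 450 nm. Binding specificity checked with competing free oligonucleotide. Triplicates.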

A549 = experiment: cells; assay type: functional; conditions: Homo sapiens, A549, 48 h
[6] = target: T2, Proteasome Macropain subunit MB1 (Homo sapiens) (UniProt P28074); experiment: Inhibition of chymotrypsin like activity of 26S proteasome derived from human MDA-MB-231 cells at 50 uM
T2 sequence (whole entry): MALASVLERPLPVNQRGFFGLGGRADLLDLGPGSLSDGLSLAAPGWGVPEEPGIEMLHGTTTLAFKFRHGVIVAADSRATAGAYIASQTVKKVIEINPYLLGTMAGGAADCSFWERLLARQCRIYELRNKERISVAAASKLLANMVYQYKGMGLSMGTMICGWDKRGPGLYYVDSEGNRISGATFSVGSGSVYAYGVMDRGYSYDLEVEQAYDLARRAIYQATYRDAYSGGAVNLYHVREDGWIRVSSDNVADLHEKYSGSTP
Method in brief: (§1)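 Total protein extract from MDA-MB-231 cells served as the source of 26S proteasome. Trypsin-like, chymotrypsin-like and caspase-like activities were each measured with a specific fluorigenic peptide substrate.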

[7] = target: Transcription factor p65 (Homo sapiens) (UniProt Q04206); experiment: Inhibition of NF-kappaB-p65 binding to NF-kappaB response element oligonucleotide in nuclear extracts of 12 hrs compound pre-treated human MDA-MB-231 cells at 2.5 to 15 uM by ELISA
Method in brief: (§2)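 MDA-MB-231 cells treated with compound or DMSO for 12 h; in some runs TNFα (20 ng/mL final) added for a further 20 min at 37 °C. Nuclear extracts prepared on ice and protein measured by Bradford. 5 μg of extract incubated on plate-immobilized NF-κB response element oligonucleotide. Bound complexes detected with anti-p65 primary and HRP secondary antibody, read at 450 nm. Specificity checked by competition with free oligonucleotide; triplicates.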

Homo sapiens [8] = species on record: Homo sapiens; conditions: at 10 µM
Homo sapiens [9] = species on record: Homo sapiens; conditions: at 2.5 to 15 µM
[10] = target: Transcription factor p65 (Homo sapiens) (UniProt Q04206); experiment: Inhibition of IL-1beta-stimulated nuclear translocation of GFP-tagged NF-kappaB-p65 (unknown origin) expressed in CHO cells at 15 uM preincubated with IL-1beta for 30 mins followed by compound addition in presence of Pluronic F127 by fluorescence assay; assay type: cell-based
[11] = target: Proteasome Macropain subunit (Homo sapiens) (UniProt P49721); experiment: Inhibition of trypsin like activity of 26S proteasome derived from human MDA-MB-231 cells at 50 uM; method in brief: as §1
[12] = target: Transcription factor p65 (Homo sapiens) (UniProt Q04206); experiment: Inhibition of TNFalpha-stimulated DNA binding activity of NF-kappaB-p65 in human MDA-MB-231 cells at 2.5 to 15 uM incubated for 12 hrs followed by TNFalpha stimulation measured after 20 mins by ELISA; assay type: cell-based; method in brief: as §2
[13] = target: T1, MAP kinase-interacting serine/threonine-protein kinase 2; experiment: Inhibition of human full length N-terminal GST-tagged MNK2 expressed in baculovirus expression system
Target sequence in this assay (Q9HBH9 whole entry): as the sequence (Q9HBH9 whole entry, looked up) above

[14] = target: Receptor tyrosine-protein kinase erbB-4 (Homo sapiens) (UniProt Q15303); experiment: Inhibition of N-terminal GST-tagged human recombinant ERBB4 expressed in baculovirus expression system at 5 uM
MDA-MB-231 [15] = experiment: cells; assay type: functional; conditions: Homo sapiens, MDA-MB-231, 48 h
in vitro [16] = conditions: chinese hamster, CHO-K1 cells
[17] = target: T3, Proteasome component C5 (Homo sapiens) (UniProt P20618); experiment: Inhibition of caspase like activity of 26S proteasome derived from human MDA-MB-231 cells at 50 uM; method in brief: as §1
T3 sequence (whole entry): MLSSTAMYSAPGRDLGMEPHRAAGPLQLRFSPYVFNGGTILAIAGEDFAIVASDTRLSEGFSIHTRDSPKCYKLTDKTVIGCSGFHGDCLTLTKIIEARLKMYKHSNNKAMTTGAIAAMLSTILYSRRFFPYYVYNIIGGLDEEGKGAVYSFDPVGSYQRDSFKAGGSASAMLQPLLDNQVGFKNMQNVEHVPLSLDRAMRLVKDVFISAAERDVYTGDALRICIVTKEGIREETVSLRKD

[18] = Selectivity ratio of GI50 for HUVEC to GI50 for human A549 cells
[19] = target: T4, Epidermal growth factor receptor (Homo sapiens, UniProt P00533); experiment: biochemical; assay type: cell-based
[20] = Selectivity ratio of GI50 for CHOK1 cells to GI50 for human MDA-MB-231 cells
[21] = Selectivity ratio of GI50 for HUVEC to GI50 for human MDA-MB-231 cells
[22] = Selectivity ratio of GI50 for CHOK1 cells to GI50 for human A549 cells
[23] = target: T4, Epidermal growth factor receptor; conditions: at 150 nM
MDA-MB-231 [24] = experiment: Potency index, ratio of gefitinib GI50 to compound GI50 for human MDA-MB-231 cells; assay type: functional

Chain of Transcription factor p65 (Homo sapiens) (Q04206 whole entry): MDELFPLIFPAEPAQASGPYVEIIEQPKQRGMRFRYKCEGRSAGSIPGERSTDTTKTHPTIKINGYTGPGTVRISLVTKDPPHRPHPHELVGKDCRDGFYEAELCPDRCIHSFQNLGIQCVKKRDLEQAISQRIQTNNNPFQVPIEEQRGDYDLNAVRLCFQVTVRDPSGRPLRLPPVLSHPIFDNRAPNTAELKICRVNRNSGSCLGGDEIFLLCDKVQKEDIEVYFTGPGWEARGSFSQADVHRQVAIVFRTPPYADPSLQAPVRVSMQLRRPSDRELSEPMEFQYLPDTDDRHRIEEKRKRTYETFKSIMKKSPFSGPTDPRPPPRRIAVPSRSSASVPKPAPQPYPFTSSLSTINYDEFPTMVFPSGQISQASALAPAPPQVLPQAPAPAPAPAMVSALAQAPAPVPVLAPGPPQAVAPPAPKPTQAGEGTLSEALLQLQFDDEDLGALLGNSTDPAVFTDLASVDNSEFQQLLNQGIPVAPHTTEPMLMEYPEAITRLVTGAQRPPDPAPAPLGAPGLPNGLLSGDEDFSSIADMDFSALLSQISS
T4 sequence (P00533 whole entry): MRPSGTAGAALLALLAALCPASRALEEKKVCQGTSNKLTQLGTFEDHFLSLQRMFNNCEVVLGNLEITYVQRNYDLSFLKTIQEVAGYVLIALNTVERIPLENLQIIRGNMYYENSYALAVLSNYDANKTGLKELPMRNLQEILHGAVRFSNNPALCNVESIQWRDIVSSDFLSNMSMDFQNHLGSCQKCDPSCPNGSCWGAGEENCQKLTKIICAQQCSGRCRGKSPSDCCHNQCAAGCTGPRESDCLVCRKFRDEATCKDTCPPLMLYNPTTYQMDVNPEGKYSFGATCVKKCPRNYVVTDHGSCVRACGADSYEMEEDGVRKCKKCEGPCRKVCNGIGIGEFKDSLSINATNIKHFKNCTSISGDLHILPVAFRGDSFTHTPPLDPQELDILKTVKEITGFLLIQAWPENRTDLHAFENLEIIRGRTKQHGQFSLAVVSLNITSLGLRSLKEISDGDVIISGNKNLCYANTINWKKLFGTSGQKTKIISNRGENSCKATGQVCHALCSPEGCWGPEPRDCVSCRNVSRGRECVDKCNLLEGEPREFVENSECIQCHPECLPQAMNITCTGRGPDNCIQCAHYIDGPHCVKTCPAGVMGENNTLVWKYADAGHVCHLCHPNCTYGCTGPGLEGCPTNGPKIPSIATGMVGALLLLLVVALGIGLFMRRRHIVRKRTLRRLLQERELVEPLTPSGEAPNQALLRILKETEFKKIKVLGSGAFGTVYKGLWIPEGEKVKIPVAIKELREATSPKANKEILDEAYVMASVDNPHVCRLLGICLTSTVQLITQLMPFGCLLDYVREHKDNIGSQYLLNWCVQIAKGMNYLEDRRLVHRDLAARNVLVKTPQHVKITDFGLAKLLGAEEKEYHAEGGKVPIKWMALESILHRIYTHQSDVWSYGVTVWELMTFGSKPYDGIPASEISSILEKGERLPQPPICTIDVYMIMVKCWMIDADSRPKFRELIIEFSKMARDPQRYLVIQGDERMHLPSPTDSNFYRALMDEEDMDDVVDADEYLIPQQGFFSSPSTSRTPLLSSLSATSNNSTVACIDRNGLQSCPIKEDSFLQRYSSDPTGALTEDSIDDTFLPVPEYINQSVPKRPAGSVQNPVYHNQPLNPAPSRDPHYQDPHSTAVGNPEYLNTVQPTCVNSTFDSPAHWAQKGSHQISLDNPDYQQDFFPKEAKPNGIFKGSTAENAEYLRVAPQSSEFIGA
Chain of Proteasome Macropain subunit (Homo sapiens) (P49721 whole entry): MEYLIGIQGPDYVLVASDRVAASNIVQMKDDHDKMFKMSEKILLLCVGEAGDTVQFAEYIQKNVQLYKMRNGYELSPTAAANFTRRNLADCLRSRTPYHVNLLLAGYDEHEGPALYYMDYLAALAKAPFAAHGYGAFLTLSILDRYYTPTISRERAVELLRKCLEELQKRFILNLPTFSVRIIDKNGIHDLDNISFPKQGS
Chain of Receptor tyrosine-protein kinase erbB-4 (Homo sapiens) (Q15303 whole entry): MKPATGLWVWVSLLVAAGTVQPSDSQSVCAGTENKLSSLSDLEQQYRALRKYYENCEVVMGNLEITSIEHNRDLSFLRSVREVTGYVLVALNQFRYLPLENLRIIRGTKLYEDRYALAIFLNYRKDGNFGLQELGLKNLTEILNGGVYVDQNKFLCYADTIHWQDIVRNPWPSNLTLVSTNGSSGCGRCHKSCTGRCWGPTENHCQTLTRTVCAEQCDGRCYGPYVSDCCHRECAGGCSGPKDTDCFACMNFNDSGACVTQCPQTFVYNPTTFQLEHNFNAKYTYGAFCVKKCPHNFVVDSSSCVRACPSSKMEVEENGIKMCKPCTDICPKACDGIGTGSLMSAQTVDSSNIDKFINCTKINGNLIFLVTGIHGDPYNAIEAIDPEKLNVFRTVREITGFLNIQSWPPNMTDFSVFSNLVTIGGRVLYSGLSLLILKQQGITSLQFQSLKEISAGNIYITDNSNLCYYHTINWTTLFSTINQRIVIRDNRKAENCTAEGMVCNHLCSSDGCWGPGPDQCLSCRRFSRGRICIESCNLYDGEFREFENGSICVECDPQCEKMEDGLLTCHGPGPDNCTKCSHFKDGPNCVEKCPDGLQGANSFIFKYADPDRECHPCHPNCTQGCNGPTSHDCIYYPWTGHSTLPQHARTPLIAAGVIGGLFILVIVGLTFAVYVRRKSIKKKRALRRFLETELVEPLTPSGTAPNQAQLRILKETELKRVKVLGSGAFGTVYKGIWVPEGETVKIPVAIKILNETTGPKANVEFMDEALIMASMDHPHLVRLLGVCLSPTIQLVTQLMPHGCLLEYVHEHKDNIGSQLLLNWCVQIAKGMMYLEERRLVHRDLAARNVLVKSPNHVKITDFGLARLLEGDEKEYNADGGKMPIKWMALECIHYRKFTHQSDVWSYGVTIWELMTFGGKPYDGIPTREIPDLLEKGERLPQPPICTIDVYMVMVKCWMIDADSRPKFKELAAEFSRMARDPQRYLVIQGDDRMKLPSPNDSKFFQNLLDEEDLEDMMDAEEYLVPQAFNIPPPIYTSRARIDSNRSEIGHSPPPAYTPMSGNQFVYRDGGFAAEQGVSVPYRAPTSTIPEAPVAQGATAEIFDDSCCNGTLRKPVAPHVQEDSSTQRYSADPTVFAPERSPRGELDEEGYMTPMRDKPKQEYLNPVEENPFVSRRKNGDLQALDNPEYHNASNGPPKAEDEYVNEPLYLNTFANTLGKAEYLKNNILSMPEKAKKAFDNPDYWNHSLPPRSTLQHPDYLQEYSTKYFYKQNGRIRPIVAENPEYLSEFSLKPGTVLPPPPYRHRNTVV
Chain of Serine/threonine-protein kinase pim-1 (P11309 whole entry): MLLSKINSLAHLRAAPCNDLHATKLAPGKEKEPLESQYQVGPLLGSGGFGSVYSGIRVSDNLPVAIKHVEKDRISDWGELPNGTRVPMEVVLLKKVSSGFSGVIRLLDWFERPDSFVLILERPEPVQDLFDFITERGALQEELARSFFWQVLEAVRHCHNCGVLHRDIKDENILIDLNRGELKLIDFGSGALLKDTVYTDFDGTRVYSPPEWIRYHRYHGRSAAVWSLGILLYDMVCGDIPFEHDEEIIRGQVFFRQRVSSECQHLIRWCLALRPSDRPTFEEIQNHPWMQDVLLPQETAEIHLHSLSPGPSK

S=C(Nc1cccc(Cl)c1)Nc1ccc2ncnc(Nc3cccc(Br)c3)c2c1
IC50 [1]: 1200 nM
inhibition [2]: 78%
inhibition [3]: inactive
IC50 (cells): 1900 nM
GI50 at 48 h (in vitro [4]): 11.5 µM
inhibition [5]: inactive
GI50 (A549): 1600 nM
inhibition [6]: inactive
inhibition [7]: inactive
inhibition (Homo sapiens [8]): 97.4%
inhibition (Homo sapiens [9]): Dose-dependent effect
inhibition [10]: inactive
inhibition [11]: inactive
inhibition [12]: inactive
IC50 [13]: 2700 nM
inhibition [14]: 54%
GI50 (MDA-MB-231 [15]): 2100 nM
GI50 at 48 h (in vitro [16]): 25.7 µM
inhibition [17]: inactive

Fc1ccc(NC(=S)Nc2ccc3ncnc(Nc4cccc(Br)c4)c3c2)cc1Cl
inhibition [3]: inactive
IC50 (cells): 1000 nM
GI50 at 48 h (in vitro [4]): 14.8 µM
RatioGI50 [18]: 14.8
IC50 [19]: 25.3 nM
GI50 (A549): 1000 nM
inhibition [6]: inactive
inhibition (Homo sapiens [8]): 100%
RatioGI50 [20]: 173.7
RatioGI50 [21]: 49.3
inhibition [10]: inactive
inhibition [11]: inactive
GI50 (MDA-MB-231 [15]): 300 nM
RatioGI50 [22]: 52.1
inhibition [23]: 74.1%
GI50 at 48 h (in vitro [16]): 52.1 µM
inhibition [17]: inactive
RatioGI50 (MDA-MB-231 [24]): >35
